Calls of active or inactive are those of the source. The calls are words filed in the database; no cut-off is given here.
Columns and labels:
[1] = tested on: Protein smoothened (Homo sapiens), Q99835 [V404M]; assay: Displacement of [3H]-cyclopamine from SMO V404M mutant in gefitinib resistant human HCC827 cells at 10 uM by scintillation counting
[2] = target: Protein smoothened (Homo sapiens, UniProt Q99835, V404M); assay: Displacement of [3H]-cyclopamine from SMO V404M mutant in gefitinib resistant human HCC827 cells by scintillation counting
[3] = tested on: Protein smoothened (Homo sapiens), Q99835 [V404M]; assay: Inhibition of SMO V404M mutant in gefitinib resistant human HCC827 cells assessed as decrease in GLI1 activity at 2 uM by GLI1 luciferase reporter assay relative to control
How it was run: (§1)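 HCC827-GR cells seeded serum-free, cotransfected at 50% confluence with GLI1-firefly luciferase reporter plus pRL-TK Renilla (Lipofectamine 2000, triplicate); after 8 h medium switched to compound, with or without 100 nM SAG; about 48 h post-transfection dual-luciferase read; firefly normalized to Renilla as fold over control; three independent experiments.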

[4] = tested on: Protein smoothened (Homo sapiens), Q99835 [V404M]; assay: Inhibition of SMO V404M mutant in gefitinib resistant human HCC827 cells assessed as decrease in GLI1 activity at 60 uM by GLI1 luciferase reporter assay relative to control; how it was run: as §1
[5] = tested on: Protein smoothened (Homo sapiens), Q99835 [V404M]; assay: Inhibition of SMO V404M mutant in gefitinib resistant human HCC827 cells assessed as decrease in GLI1 activity at 2 to 60 uM in presence of SMO agonist SAG by GLI1 luciferase reporter assay; how it was run: as §1
[6] = tested on: Protein smoothened (Homo sapiens), Q99835 [V404M]; assay: Inhibition of SMO V404M mutant in gefitinib resistant human HCC827 cells assessed as decrease in GLI1 activity by GLI1 luciferase reporter assay; how it was run: as §1
[7] = target: Protein smoothened (Homo sapiens, UniProt Q99835); assay: Displacement of [3H]-cyclopamine from human wild-type SMO receptor expressed in HEK293T cell membranes by liquid scintillation spectrometry; parameters: species or system HEK-293T
[8] = tested on: HCC827; assay: Antiproliferative activity against gefitinib resistant EGFR-mutated human HCC827 cells after 72 hrs by MTT assay; type: functional, cell-based; settings: for IC50: HCC827, 72 h
[9] = tested on: HCC827; assay: Induction of apoptosis in gefitinib resistant human HCC827 cells at 0.01 to 1 uM after 72 hrs by annexin V-FITC-propidium iodide staining-based flow cytometry method relative to control; type: functional, cell-based
How it was run: (§2)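 HCC827-GR cells treated 72 h, trypsinized, resuspended at 1 × 10^6/mL in binding buffer, stained 30 min at RT in dark with annexin V-FITC and propidium iodide; FACSCalibur flow cytometry (488 nm excitation; 530 nm FITC, 670 nm PI); mean of three wells from a representative experiment.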

[10] = tested on: HCC827; assay: Downregulation of SMO expression in gefitinib resistant human HCC827 cells at 0.1 to 0.5 uM after 72 hrs by Western blotting method; type: functional, cell-based
How it was run: (§3)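 HCC827-GR cells treated 72 h; lysates in RIPA or Tween-20 buffer, protein equalized by Bradford, Western blotting with antibodies to p-MAPK44/42 (Thr202/Tyr204), MAPK, p-AKT (Ser473), AKT, p-MET (Tyr1234/1235), MET, SMO, GLI1, α-tubulin; ECL detection; triplicate.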

[11] = tested on: HCC827; assay: Effect on total MAPK levels in gefitinib resistant human HCC827 cells at 0.1 to 0.5 uM after 72 hrs by Western blotting method; type: ADME, cell-based; settings: hcc827, 72 h; how it was run: as §3
[12] = tested on: HCC827; assay: Effect on total AKT levels in gefitinib resistant human HCC827 cells at 0.1 to 0.5 uM after 72 hrs by Western blotting method; type: ADME, cell-based; settings: hcc827, 72 h; how it was run: as §3
[13] = tested on: HCC827; assay: Antitumor activity against gefitinib resistant human HCC827 cells xenografted in balb/c athymic nu/nu mouse assessed as decrease in tumor size at 20 mg/kg/day, po; type: functional, organism-based
How it was run: (§4)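 Female balb/c nu/nu mice, 4–6 weeks old, given 10^7 HCC827 cells s.c. in 1:1 Matrigel/medium; at 150 mm3 tumors, 3-weekly escalating oral gefitinib (18.7 to 150 mg/kg/day) over 4 months until resistance (>25% regrowth from maximal reduction); then randomized to oral test agent at fixed daily dose; tumor volume (π/6 × larger × smaller²) every other day.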

[14] = tested on: HCC827; assay: Antitumor activity against gefitinib resistant human HCC827 cells xenografted in balb/c athymic nu/nu mouse assessed as decrease in tumor size at 20 mg/kg/day, po in presence of gefitinib; type: functional, organism-based
How it was run: (§5)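 HCC827 s.c. xenografts (10^7 cells in Matrigel) in female balb/c nu/nu mice made gefitinib-resistant by 3-weekly escalating oral gefitinib (18.7–150 mg/kg/day); gefitinib then continued at its last maximal dose with oral compound at fixed daily dose; tumor volume by calipers (π/6 × larger × smaller²) and body weight on alternate days.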

[15] = tested on: HCC827; assay: Antitumor activity against gefitinib resistant human HCC827 cells xenografted in balb/c athymic nu/nu mouse assessed as decrease in tumor size at 20 mg/kg/day, po in presence of gefitinib
[16] = tested on: HCC827; assay: Induction of apoptosis in gefitinib resistant human HCC827 cells at 0.1 uM after 72 hrs by annexin V-FITC-propidium iodide staining-based flow cytometry method relative to control; type: functional; how it was run: as §2
[17] = tested on: HCC827; assay: Induction of apoptosis in gefitinib resistant human HCC827 cells at 0.5 uM after 72 hrs by annexin V-FITC-propidium iodide staining-based flow cytometry method relative to control; type: functional; how it was run: as §2
[18] = Plasma concentration in balb/c athymic nu/nu mouse at 20 mg/kg, po measured after 5 hrs; type: ADME, organism-based
[19] = tested on: HCC827; assay: Antitumor activity against gefitinib resistant human HCC827 cells xenografted in balb/c athymic nu/nu mouse assessed as decrease in tumor size at 15 mg/kg/day, po; type: functional, organism-based; how it was run: as §4
[20] = target: Hepatocyte growth factor receptor (Homo sapiens) (UniProt P08581); assay: Inhibition of MET phosphorylation at Tyr1234/1235 in gefitinib resistant human HCC827 cells at 0.05 to 0.1 uM after 72 hrs by Western blotting method; how it was run: as §3
[21] = tested on: HCC827; assay: Downregulation of SMO expression in gefitinib resistant human HCC827 cells at 0.05 to 0.1 uM after 72 hrs by Western blotting method; type: functional, cell-based; how it was run: as §3
[22] = tested on: HCC827; assay: Effect on total MAPK levels in gefitinib resistant human HCC827 cells at 0.05 to 0.1 uM after 72 hrs by Western blotting method; type: ADME, cell-based; settings: hcc827, 72 h; how it was run: as §3
[23] = tested on: HCC827; assay: Effect on total AKT levels in gefitinib resistant human HCC827 cells at 0.05 to 0.1 uM after 72 hrs by Western blotting method; type: ADME, cell-based; settings: hcc827, 72 h; how it was run: as §3
[24] = target: Hepatocyte growth factor receptor (Homo sapiens) (UniProt P08581); assay: Inhibition of MET in gefitinib resistant human HCC827 cells assessed as decrease in MAPK44/42 phosphorylation at Thr202/Tyr204 at 0.05 to 0.1 uM after 72 hrs by Western blotting method; how it was run: as §3
[25] = target: Hepatocyte growth factor receptor (Homo sapiens) (UniProt P08581); assay: Inhibition of MET in gefitinib resistant human HCC827 cells assessed as decrease in AKT phosphorylation at Ser473 at 0.05 to 0.1 uM after 72 hrs by Western blotting method; how it was run: as §3
[26] = species: Homo sapiens; assay: Inhibition of MET/SMO V404M mutant in gefitinib resistant human HCC827 cells assessed as decrease in vimentin expression at 0.05 to 0.1 uM after 72 hrs by Western blotting method
[27] = tested on: HCC827; assay: Antitumor activity against gefitinib resistant human HCC827 cells xenografted in balb/c athymic nu/nu mouse assessed as decrease in tumor size at 15 mg/kg/day, po in presence of gefitinib; type: functional, organism-based; how it was run: as §5
[28] = tested on: HCC827; assay: Antitumor activity against gefitinib resistant human HCC827 cells xenografted in balb/c athymic nu/nu mouse assessed as decrease in tumor size at 15 mg/kg/day, po in presence of gefitinib

Sequence of Hepatocyte growth factor receptor (Homo sapiens) (P08581 whole entry): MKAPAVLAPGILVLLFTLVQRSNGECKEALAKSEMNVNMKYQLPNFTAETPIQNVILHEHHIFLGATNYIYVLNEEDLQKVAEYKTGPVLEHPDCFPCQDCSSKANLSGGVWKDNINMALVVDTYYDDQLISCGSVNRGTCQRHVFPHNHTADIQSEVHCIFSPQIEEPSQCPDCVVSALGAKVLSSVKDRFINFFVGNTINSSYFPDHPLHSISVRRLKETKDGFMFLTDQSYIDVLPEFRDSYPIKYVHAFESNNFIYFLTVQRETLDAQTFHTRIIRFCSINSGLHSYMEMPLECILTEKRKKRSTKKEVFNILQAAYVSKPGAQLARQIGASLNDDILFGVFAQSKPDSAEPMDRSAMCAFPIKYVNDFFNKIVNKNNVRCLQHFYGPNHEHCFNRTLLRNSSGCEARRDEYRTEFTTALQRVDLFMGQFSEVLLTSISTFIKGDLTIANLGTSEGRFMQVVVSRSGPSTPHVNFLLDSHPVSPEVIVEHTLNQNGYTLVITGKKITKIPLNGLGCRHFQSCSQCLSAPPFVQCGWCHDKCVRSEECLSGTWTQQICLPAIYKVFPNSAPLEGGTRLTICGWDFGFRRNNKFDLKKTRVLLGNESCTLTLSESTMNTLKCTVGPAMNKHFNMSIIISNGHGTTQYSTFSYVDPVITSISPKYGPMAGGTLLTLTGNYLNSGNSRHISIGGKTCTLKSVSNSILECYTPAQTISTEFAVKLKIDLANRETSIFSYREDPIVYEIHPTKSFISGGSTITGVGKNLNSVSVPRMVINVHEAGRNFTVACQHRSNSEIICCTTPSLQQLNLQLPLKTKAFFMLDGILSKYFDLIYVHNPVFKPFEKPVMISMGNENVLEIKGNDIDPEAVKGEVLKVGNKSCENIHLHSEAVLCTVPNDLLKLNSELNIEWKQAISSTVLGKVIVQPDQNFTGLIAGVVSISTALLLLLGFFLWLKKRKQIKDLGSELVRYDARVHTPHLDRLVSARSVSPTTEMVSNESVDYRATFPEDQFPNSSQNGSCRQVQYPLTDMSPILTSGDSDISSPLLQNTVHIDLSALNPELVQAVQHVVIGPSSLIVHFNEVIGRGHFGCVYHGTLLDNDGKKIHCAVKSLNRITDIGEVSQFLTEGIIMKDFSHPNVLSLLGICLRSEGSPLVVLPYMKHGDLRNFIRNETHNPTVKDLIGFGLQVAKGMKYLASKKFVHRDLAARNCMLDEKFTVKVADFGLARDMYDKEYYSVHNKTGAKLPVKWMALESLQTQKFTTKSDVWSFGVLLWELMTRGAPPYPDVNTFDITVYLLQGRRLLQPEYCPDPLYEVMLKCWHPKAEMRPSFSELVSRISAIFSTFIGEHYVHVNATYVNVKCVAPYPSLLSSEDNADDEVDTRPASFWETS
Sequence of Protein smoothened (Homo sapiens), Q99835 [V404M] (Q99835 whole entry V404M): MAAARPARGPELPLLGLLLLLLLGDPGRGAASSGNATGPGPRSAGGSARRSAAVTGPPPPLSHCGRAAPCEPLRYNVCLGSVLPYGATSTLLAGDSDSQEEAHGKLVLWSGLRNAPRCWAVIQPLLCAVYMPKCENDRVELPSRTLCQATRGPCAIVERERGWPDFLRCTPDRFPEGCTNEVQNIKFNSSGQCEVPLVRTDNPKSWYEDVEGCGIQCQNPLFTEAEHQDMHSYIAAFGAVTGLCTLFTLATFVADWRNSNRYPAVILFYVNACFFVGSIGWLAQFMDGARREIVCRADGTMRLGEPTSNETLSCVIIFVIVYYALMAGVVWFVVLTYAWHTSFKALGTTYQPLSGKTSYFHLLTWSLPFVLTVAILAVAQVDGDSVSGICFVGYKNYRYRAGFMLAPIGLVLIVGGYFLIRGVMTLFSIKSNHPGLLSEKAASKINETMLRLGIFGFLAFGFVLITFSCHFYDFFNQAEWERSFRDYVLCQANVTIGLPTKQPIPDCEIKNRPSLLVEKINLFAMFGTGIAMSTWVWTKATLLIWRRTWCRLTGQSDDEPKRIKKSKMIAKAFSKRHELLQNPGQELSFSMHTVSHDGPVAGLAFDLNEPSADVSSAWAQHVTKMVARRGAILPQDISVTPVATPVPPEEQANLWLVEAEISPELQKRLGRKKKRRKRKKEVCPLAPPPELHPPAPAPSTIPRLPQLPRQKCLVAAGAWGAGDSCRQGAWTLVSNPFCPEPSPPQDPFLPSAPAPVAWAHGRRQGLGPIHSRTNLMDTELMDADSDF
Sequence of Protein smoothened (Homo sapiens, UniProt Q99835, V404M) (Q99835 28-787 V404M limits assumed): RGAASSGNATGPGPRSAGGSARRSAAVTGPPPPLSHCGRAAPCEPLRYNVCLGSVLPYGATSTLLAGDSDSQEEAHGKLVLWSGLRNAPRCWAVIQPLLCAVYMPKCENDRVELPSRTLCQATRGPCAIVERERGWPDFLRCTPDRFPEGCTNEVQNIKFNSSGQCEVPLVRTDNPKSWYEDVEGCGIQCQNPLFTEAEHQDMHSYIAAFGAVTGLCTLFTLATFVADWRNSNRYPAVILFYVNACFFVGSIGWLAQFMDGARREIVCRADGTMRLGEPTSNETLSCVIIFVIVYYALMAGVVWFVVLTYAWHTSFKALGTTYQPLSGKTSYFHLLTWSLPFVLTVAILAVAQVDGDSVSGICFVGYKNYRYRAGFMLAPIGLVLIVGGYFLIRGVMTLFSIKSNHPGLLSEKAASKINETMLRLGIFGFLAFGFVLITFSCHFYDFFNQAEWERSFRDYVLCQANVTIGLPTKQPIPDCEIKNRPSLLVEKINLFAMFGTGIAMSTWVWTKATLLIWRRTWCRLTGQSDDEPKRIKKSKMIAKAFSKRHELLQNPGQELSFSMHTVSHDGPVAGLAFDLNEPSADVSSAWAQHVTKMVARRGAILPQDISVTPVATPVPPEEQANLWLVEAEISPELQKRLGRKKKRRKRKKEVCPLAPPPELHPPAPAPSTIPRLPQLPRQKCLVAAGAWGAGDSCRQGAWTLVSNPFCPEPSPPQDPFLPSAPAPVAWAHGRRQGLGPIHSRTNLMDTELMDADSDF
Sequence of Protein smoothened (Homo sapiens, UniProt Q99835) (Q99835 whole entry): as the sequence (Q99835 whole entry V404M) above, with M404V counted along it

SMILES | inhibition [1] | Ki [2] [nM] | inhibition [3] [%] | inhibition [4] [%] | inhibition [5] | inhibition [6] | also measured
CCOc1ccn(-c2ccc(F)cc2)c(=O)c1C(=O)Nc1ccc(Oc2ccnc(N)c2Cl)c(F)c1 | inactive | – | – | – | – | – | –
COc1cc2ncnc(Oc3cccc(NC(=O)Nc4cc(C(C)(C)C(F)(F)F)on4)c3)c2cc1OC [CEP-32496] | – | 188 | 25 to 50 | 10 to 100 | inactive | Dose-dependent effect | –
CSc1cccc(Nc2ncc3cc(-c4c(Cl)cccc4Cl)c(=O)n(C)c3n2)c1 | – | 46.2 | 25 to 50 | 10 to 100 | inactive | Dose-dependent effect | –
O=C(NNC(=O)c1ccc([N+](=O)[O-])cc1)C(=O)c1c[nH]c2ccccc12 | – | 168 | 25 to 50 | 10 to 100 | inactive | Dose-dependent effect | –
Cc1ccc(NC(=O)CN2C(=O)/C(=N/NC(=O)c3cc(Br)ccc3O)c3ccccc32)cc1 | – | 50.4 | 25 to 50 | 10 to 100 | inactive | Dose-dependent effect | –
CCN1CCN(c2ccc(Nc3cc(N(C)C(=O)Nc4c(Cl)c(OC)cc(OC)c4Cl)ncn3)cc2)CC1 [INFIGRATINIB] | – | 46.5 | 25 to 50 | 10 to 100 | inactive | Dose-dependent effect | –
CC(C)(O)CC(=O)NCCn1ccc2ncnc(Nc3ccc(Oc4cccc(C(F)(F)F)c4)c(Cl)c3)c21 | inactive | – | – | – | – | – | –
Cc1cccc(C(=O)Nc2ccc(C(=O)NNC3C(=O)Nc4ccccc43)cc2)c1 (stereo not given) | inactive | – | – | – | – | – | –
O=C(CCCCCC(=O)N/N=C/c1cc2c(cc1[N+](=O)[O-])OCO2)N/N=C/c1cc2c(cc1[N+](=O)[O-])OCO2 | inactive | – | – | – | – | – | –
Cc1ccc(F)c(NC(=O)Nc2ccc(-c3cccc4[nH]nc(N)c34)cc2)c1 [LINIFANIB] | – | 87.6 | 25 to 50 | 10 to 100 | inactive | Dose-dependent effect | –
COc1cc2c(Oc3ccc(NC(=O)C4(C(=O)Nc5ccc(F)cc5)CC4)cc3F)ccnc2cc1OCCCN1CCOCC1 [FORETINIB] | – | 66.8 | 25 to 50 | 10 to 100 | inactive | Dose-dependent effect | Ki [7]: 59.7 nM; Activity [8]: Dose-dependent effect; IC50 [8]: 500 nM; Activity [9]: Active; Activity [10]: Active; Activity [11]: Non-Toxic; Activity [12]: Non-Toxic; Activity [13]: Active; Activity [14]: Active; Activity [15]: Active
Cn1cnc(-c2cc3nccc(Oc4ccc(NC(=S)NC(=O)Cc5ccccc5)cc4F)c3s2)c1 | – | 53.1 | 25 to 50 | 10 to 100 | inactive | Dose-dependent effect | Ki [7]: 41.7 nM; Activity [8]: Dose-dependent effect; IC50 [8]: 80 nM; Activity [16]: 62%; Activity [17]: 84%; concentration at 5 h [18]: 800 nM; Activity [19]: Active; inhibition [20]: Active; Activity [21]: Active; Activity [22]: Non-Toxic; Activity [23]: Non-Toxic; inhibition [24]: Active; inhibition [25]: Active; inhibition [26]: Active; Activity [27]: Active; Activity [28]: Active
